This passage reports inhibition and fold change (FC) results from ChEMBL document CHEMBL5653631, “A Potent and Selective ULK1 Inhibitor Suppresses Autophagy and Sensitizes Cancer Cells to Nutrient Stress” (iScience, 2018).

In experiment [1] the target is T1, Serine/threonine-protein kinase STK11 (Homo sapiens) (UniProt Q15831).
T1 sequence (whole entry): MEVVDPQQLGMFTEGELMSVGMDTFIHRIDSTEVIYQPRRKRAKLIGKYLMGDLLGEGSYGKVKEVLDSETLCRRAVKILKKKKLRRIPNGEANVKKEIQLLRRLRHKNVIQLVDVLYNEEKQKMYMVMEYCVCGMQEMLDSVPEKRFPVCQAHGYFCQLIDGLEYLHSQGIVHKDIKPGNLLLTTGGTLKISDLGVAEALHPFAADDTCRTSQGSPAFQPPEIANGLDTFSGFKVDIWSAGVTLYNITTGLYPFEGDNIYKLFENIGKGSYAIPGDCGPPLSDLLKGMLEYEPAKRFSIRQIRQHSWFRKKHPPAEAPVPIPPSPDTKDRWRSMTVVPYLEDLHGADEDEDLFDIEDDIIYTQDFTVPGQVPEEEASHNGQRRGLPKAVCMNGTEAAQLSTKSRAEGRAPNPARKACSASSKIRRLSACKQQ
Put plainly: Inhibition of human recombinant LKB1 at 15 nM in presence of ATP by radiometric assay relative to control.

For experiment [2], the target named is Tyrosine-protein kinase Blk (Homo sapiens) (UniProt P51451). Put plainly: Inhibition of human recombinant BLK at 15 nM related to control ULK1.
Sequence of Tyrosine-protein kinase Blk (Homo sapiens) (P51451 2-505 limits assumed): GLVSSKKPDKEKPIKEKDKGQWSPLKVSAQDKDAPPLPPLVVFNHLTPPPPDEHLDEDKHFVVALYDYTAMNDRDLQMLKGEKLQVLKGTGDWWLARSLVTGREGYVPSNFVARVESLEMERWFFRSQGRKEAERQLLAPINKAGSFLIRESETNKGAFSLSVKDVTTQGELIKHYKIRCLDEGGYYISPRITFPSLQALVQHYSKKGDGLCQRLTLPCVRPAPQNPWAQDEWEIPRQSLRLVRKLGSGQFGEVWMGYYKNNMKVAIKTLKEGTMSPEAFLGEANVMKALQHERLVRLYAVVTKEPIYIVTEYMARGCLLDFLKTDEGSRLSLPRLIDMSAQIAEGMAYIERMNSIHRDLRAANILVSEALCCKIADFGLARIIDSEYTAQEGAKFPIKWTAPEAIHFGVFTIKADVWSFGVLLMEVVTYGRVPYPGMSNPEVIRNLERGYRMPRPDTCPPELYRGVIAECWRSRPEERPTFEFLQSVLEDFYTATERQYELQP
Experiment [3] addresses Cyclin-dependent kinase 2 (Homo sapiens) (UniProt P24941). Put plainly: Inhibition of human recombinant CDK2 at 15 nM in presence of ATP by radiometric assay relative to control.
Experiment [4] concerns the target T2, Ephrin type-B receptor 4 (Homo sapiens) (UniProt P54760).
T2 sequence (whole entry): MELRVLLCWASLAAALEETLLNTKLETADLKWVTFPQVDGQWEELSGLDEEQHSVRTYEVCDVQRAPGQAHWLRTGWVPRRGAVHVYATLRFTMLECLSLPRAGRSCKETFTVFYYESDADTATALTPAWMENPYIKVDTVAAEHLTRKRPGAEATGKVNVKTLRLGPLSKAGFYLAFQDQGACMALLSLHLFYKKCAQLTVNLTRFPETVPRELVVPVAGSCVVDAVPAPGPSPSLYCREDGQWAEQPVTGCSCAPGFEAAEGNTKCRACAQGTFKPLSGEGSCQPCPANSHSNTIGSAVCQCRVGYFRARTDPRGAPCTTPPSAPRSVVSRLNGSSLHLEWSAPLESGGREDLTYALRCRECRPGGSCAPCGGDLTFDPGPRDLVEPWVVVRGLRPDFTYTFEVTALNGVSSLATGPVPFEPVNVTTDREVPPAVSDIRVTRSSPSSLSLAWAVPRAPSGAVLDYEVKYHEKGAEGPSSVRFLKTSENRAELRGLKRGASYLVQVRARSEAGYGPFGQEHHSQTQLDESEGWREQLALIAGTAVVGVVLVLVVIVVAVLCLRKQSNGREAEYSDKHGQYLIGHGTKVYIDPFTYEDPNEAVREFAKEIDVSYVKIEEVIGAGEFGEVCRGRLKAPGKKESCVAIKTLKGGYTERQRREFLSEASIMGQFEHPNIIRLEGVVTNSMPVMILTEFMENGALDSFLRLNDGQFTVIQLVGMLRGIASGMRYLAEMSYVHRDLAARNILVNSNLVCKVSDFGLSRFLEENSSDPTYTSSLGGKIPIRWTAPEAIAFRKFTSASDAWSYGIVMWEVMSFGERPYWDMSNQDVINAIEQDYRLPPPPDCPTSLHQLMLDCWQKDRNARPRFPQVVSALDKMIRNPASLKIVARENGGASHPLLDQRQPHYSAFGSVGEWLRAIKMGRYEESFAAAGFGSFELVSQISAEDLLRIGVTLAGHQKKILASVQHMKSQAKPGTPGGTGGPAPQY
Put plainly: Inhibition of human recombinant EphB4 at 15 nM in presence of ATP by radiometric assay relative to control.

Experiment [5] has as its target ALK tyrosine kinase receptor (Homo sapiens) (UniProt Q9UM73). Put plainly: Inhibition of human recombinant ALK at 40 nM related to control ULK1. In a few lines: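 Radiometric activity assays in a panel of 327 human recombinant kinases, each run in duplicate at one inhibitor concentration. Activity remaining is expressed as percent of vehicle control, and percent inhibition is calculated as 100% minus percent activity remaining.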

The target in experiment [6] is 3-phosphoinositide-dependent protein kinase 1 (Homo sapiens) (UniProt O15530). Put plainly: Inhibition of human recombinant PDK1 at 40 nM in presence of ATP by radiometric assay relative to control.
The target of experiment [7] is Serine/threonine-protein kinase MARK2 (Homo sapiens) (UniProt Q7KZI7). Put plainly: Inhibition of human recombinant MARK2 at 40 nM related to control ULK1.
The target of experiment [8] is Serine/threonine-protein kinase SIK2 (Homo sapiens) (UniProt Q9H0K1). Put plainly: Inhibition of human recombinant QIK at 40 nM related to control ULK1.
Sequence of Serine/threonine-protein kinase SIK2 (Homo sapiens) (Q9H0K1 whole entry, looked up): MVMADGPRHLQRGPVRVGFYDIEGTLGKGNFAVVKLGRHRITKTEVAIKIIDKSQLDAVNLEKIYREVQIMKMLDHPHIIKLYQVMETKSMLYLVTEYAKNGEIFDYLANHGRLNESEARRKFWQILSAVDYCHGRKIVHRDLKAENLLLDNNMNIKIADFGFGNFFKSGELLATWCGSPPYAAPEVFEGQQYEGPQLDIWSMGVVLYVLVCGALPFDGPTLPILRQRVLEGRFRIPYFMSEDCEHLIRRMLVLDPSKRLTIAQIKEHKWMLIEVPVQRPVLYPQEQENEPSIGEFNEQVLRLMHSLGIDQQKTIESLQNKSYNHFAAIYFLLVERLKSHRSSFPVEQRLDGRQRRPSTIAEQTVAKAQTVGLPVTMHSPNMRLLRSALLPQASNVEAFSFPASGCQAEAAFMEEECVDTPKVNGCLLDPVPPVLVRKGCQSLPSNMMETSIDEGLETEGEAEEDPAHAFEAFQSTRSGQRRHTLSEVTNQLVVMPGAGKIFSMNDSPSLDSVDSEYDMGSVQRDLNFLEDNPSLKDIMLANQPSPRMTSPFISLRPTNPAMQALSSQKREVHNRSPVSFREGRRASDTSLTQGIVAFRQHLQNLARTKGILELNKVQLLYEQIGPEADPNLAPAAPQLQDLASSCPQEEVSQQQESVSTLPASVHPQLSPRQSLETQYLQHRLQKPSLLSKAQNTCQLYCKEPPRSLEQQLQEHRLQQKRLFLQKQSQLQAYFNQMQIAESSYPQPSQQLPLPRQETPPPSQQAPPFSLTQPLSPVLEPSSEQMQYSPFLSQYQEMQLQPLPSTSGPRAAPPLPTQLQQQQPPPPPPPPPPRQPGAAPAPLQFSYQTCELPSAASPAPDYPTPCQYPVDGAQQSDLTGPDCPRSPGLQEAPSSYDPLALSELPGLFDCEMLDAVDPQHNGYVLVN
For experiment [9], the target named is Cyclin-dependent kinase-like 3 (Homo sapiens) (UniProt Q8IVW4). Put plainly: Inhibition of human recombinant CDKL3 at 40 nM related to control ULK1.
Sequence of Cyclin-dependent kinase-like 3 (Homo sapiens) (Q8IVW4 whole entry, looked up): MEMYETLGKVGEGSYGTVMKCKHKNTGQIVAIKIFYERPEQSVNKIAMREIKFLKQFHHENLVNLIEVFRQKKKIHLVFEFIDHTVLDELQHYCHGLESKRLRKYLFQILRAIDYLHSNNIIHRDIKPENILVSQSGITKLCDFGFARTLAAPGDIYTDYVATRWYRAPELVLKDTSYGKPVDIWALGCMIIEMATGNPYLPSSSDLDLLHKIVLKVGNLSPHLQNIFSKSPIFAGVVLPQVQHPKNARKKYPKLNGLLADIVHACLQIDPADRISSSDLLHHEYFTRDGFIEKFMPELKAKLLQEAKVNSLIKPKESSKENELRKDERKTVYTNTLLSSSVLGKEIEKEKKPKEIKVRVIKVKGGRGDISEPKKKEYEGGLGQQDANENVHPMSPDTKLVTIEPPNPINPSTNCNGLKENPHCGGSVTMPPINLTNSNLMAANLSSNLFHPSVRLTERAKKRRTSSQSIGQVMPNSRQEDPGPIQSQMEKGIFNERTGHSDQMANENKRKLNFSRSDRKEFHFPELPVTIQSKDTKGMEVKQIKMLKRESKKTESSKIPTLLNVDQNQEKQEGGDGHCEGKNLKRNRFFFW
The target in experiment [10] is T3, Serine/threonine-protein kinase DCLK3 (Homo sapiens) (UniProt Q9C098).
T3 sequence (whole entry): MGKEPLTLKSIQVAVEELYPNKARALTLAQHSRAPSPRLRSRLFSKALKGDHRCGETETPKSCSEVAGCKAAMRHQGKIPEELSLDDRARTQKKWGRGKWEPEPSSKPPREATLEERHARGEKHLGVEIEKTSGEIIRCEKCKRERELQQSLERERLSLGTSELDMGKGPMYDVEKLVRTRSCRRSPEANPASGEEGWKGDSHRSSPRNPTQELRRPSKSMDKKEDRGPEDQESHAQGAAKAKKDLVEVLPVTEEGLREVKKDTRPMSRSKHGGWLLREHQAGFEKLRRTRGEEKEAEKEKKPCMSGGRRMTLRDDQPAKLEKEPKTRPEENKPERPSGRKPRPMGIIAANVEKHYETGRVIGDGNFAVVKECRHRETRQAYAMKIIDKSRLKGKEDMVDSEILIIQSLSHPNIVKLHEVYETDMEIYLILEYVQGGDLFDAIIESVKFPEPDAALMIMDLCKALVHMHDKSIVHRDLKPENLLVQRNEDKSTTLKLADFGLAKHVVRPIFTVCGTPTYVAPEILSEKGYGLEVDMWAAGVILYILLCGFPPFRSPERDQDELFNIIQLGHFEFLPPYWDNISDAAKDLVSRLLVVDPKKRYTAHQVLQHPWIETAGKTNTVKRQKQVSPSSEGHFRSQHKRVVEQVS
Put plainly: Inhibition of human recombinant DCAMKL3 at 500 nM related to control ULK1.

Experiment [11] concerns the target Hepatocyte growth factor receptor (Homo sapiens) (UniProt P08581). Put plainly: Inhibition of human recombinant MET at 500 nM related to control ULK1.

Sequence of Hepatocyte growth factor receptor (Homo sapiens) (P08581 whole entry, looked up): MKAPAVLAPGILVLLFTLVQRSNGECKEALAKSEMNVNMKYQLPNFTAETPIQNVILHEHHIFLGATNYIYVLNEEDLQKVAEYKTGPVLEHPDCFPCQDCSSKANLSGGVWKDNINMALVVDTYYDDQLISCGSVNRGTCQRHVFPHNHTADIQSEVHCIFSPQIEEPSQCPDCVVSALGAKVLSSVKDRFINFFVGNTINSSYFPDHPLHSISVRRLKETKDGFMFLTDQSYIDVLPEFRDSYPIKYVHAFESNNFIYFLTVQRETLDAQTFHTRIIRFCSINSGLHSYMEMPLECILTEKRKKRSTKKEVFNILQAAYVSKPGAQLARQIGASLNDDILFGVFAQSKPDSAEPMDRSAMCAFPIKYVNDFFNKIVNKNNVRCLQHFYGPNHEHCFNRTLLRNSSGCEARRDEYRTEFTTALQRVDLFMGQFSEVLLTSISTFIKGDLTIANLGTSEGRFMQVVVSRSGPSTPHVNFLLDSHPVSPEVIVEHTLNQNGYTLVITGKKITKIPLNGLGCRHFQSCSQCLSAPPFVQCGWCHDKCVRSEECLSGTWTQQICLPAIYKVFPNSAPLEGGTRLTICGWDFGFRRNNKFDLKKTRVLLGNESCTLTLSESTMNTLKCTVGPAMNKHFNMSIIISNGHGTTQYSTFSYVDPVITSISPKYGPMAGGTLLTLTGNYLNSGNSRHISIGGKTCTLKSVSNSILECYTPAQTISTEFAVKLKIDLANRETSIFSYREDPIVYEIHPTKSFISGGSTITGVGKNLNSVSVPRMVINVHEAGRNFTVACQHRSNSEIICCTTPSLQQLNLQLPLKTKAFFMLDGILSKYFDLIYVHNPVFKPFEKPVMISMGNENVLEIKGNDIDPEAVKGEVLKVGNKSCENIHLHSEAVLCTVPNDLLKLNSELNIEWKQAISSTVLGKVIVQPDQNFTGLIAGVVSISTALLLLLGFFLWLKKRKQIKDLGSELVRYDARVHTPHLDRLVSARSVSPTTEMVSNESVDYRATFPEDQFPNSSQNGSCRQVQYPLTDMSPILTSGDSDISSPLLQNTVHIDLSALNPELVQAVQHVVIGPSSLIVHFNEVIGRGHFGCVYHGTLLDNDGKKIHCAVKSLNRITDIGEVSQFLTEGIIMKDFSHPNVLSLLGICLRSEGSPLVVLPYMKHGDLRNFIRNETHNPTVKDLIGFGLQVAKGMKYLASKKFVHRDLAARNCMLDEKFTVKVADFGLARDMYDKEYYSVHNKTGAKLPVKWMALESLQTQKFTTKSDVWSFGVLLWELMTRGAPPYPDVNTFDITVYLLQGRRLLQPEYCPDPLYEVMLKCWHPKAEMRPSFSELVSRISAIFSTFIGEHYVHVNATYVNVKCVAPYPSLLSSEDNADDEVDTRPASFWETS
Sequence of ALK tyrosine kinase receptor (Homo sapiens) (Q9UM73 19-1620 limits assumed): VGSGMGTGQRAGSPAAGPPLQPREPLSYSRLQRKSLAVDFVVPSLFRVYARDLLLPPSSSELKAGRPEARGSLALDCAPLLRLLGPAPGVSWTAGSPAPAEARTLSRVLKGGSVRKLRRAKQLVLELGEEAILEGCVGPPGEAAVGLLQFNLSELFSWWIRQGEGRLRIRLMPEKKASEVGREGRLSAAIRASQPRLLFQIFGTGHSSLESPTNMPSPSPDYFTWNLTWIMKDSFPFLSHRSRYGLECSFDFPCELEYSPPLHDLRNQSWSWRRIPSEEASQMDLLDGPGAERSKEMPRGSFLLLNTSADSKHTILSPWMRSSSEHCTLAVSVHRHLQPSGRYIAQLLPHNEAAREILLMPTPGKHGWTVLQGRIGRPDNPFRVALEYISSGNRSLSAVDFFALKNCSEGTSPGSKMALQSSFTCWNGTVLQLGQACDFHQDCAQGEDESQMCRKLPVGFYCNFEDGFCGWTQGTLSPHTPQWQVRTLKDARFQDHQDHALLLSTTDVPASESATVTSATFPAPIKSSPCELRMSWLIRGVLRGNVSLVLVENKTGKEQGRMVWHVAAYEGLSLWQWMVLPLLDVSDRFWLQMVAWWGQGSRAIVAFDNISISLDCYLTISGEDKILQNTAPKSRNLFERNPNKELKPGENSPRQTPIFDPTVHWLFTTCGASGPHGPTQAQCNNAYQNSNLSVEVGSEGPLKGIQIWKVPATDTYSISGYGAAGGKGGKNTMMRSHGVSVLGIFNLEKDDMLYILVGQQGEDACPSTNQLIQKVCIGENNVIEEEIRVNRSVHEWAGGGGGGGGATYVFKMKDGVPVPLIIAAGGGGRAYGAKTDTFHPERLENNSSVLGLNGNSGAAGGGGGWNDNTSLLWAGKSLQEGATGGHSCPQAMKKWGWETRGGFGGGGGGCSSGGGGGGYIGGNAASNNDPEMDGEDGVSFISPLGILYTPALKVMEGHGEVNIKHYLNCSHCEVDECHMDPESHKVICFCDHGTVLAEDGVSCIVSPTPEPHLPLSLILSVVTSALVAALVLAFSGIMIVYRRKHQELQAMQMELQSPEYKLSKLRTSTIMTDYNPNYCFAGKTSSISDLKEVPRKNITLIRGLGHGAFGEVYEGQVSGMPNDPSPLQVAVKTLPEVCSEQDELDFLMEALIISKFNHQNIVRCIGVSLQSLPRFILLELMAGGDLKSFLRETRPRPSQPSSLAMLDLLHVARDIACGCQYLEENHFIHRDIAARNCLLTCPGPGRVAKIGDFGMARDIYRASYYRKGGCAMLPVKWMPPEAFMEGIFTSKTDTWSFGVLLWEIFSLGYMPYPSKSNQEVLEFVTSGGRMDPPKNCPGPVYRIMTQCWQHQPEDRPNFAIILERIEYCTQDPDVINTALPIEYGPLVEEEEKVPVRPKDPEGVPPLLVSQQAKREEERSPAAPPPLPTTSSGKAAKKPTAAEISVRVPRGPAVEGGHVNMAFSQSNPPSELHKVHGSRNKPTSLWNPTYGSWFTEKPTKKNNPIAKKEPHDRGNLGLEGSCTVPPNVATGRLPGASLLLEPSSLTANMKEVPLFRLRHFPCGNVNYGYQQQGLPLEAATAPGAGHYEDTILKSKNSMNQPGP

Broadly, the inhibition is the change of the read-out against control, counted positive when it falls. Turning to `CC(C)[C@H](NC(=O)c1cc(-c2cnn3cc(-c4ccc(OCCN5CCCCC5)cc4)cnc23)cs1)C(F)(F)F`, the inhibition in experiment [1] was found to be 0%; in [3], 1%; in [4], 3%. Further, in experiment [2], the fold change (FC) amounted to 0.11.
With `O=C(N[C@@H](C1CC1)C(F)(F)F)c1cc(-c2cnn3cc(-c4ccc(F)cc4)cnc23)cs1`, the fold change (FC) in [5] worked out at 0; in experiment [7], 0.16; in experiment [8], 0.74; in experiment [9], 0.53. Further, in [6], the inhibition turned out to be 0%.
Turning to `CNC(=O)c1ccccc1Oc1nc(Nc2cc(OC)c(OC)c(OC)c2)ncc1Br`, the fold change (FC) in experiment [10] is 0; in experiment [11], 0.43.
